Rows were chosen to be rich in hits. Some 2.9% of all compounds tested hit in one or more screens of this group.
CHO-K1 Ca antag = nonselective inhibitor or artifact in parental CHO-K1 cells; inhibition, % at 3 µM; hit rate 0.6% among 360,000; AID 602250; ATP-induced calcium, Fluo-8 fluorescence;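 active means inhibition above a per-plate cutoff, the plate's mean sample inhibition plus 3 SD, cut at about 24% in these data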;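 further: 0% = DMSO plus EC80 ATP and 100% = DMSO alone without ATP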
OX1R antag-1 = antagonists of human orexin 1 receptor (OX1R). OX1R-expressing cells, FRET antagonist read-out. inhibition, % at 6.6 µM. hit rate 1.8% among 330,000. AID 485270, 2010; in the data active means inhibition mostly above about 38%, no sharp cut-off; inactive means mostly below about 40%;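 further: 0% = agonist challenge alone and 100% = reference antagonist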
Target sequence (O43613 whole entry, looked up): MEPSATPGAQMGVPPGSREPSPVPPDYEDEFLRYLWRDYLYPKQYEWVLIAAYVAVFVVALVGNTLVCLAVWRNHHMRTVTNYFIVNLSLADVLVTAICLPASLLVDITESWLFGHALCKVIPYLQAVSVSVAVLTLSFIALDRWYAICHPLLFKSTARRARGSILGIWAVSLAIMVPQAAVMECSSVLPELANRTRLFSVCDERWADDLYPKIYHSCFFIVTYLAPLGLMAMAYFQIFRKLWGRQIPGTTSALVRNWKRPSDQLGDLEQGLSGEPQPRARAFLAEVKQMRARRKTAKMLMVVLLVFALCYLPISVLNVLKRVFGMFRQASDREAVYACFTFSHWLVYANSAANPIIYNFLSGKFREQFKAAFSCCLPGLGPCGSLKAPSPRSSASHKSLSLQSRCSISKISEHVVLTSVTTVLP
CHO-K1 Ca ag = counter-screen for M1 agonists: effect in parental CHO-K1 cells; Fluo-8 calcium fluorescence; scaled to maximal ATP response, vehicle zero; activation, % at 3 µM; hit rate 0.48% among 360,000; AID 602248, 2012; in the data active means activation above about 15%;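 further: untransfected CHO-K1 host cells lacking M1 receptor as counterscreen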
CHO parental Ca = ATP-evoked calcium signal inhibitors, parental CHO, primary screen, counter-screen for OX1R antagonist project, cell-based, fluorescence, Fluo-8 calcium dye; hit rate 0.63% among 330,000; parental CHO-K1, ATP-induced calcium, Fluo-8 fluorescence; inhibition, % at 5.6 µM;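 active means inhibition above that plate's mean sample inhibition plus 3 SD, cut at about 26% in these data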;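 further: 0% = ATP-challenged DMSO wells and 100% = DMSO wells without ATP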
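Test system: untransfected parental CHO cell line; also added: ATP stimulus; dosing: 5.6 µM, single dose; signal: calcium-sensitive Fluo-8 fluorescence; measure: percent inhibition of ATP-evoked calcium rise, normalized to controls; benchmarks: low control ATP plus DMSO, high control DMSO only; replication: one well per compound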
M1 PAM parental = nonselective calcium activators in parental CHO-K1 cells, primary screen, counter-screen for M1 PAM project, cell-based, Fluo-8 calcium fluorescence, full deck, 1536-well; ATP EC20; 0% at ATP EC20, 100% at ATP max; activation, % at 3 µM; hit rate 0.02% among 360,000; AID 602247, 2012;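 active means activation above the run cutoff, the mean activation of all test compounds plus 3 SD, cut at about 40% in these data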;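 further: peak over basal fluorescence ratio in a 140 s read after ATP addition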
OX1R antag-2 = OX1R (HCRTR1) antagonists, primary screen, fluorescence, CHO/OX1R cells, Fluo-8 calcium, orexin A | Fluo-8 calcium fluorescence | inhibition, % at 5 µM | hit rate 0.43% among 330,000 | AID 434989, 2010;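 active means inhibition above its plate's threshold, mean inhibition of all tested compounds on the plate plus 3 SD, cut at about 37% in these data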;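 further: 0% = orexin A challenge wells and 100% = SB-334867-A antagonist wells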
* = called active by the depositor; . = no result shown.

SMILES | CHO-K1 Ca antag | OX1R antag-1 | CHO-K1 Ca ag | CHO parental Ca | M1 PAM parental | OX1R antag-2
COc1cccc(Cn2nnc(C(=O)Nc3cc(C)ccc3OC)c2N)c1 | 26* | 15 | 0 | -6 | -12 | -5
CC(=O)c1ccc(NC(=O)Nc2cccc(Cl)c2)cc1 | 34* | 72* | 13 | 38* | -5 | 35
COc1ccc(-c2ccc(C(=O)N3CCOCC3)c3occc23)c(C)c1 | -2 | . | 6 | . | -12 | .
COCCNC(=O)CN1C(=O)CSc2cc(S(=O)(=O)N3CCCCCC3)ccc21 | 35* | 2 | 0 | -16 | -10 | -25
CCc1sc(C(=O)N2CCN(c3ncccn3)CC2)cc1Br | -11 | 12 | 5 | -17 | 13 | -29
CC(=O)NC(C)c1ccc(C(=O)CSc2nnc(C3CC3)n2C2CC2)cc1 (stereo unspecified) | -14 | -2 | 0 | -7 | 2 | -7
COC(=O)c1c(C)oc2ccc(N(C(=O)c3ccncc3)S(=O)(=O)c3ccccc3)cc12 | 3 | 18 | 4 | 4 | 13 | 18
Fc1ccc(-c2csc3[n+]2CCS3)cc1 | -6 | 20 | 1 | -33 | 16 | -24
O=C(COc1cccc2ccccc12)Nc1cc(Cl)ccc1C(=O)O | 10 | 67* | 0 | 1 | 7 | 13
Cc1ccc(S(=O)(=O)N2CCN(c3ncnc4sccc34)CC2)cc1 | 16 | 21 | 14 | 37* | -15 | 10
CCn1nc(NC(=O)Cc2ccc(OC)cc2)c2cc3cccc(C)c3nc21 | -15 | 7 | 5 | -11 | -5 | -20
CCn1c(COc2cccc(C)c2C)nnc1SCC(=O)Nc1cc(C)on1 | 2 | 5 | 18* | -7 | 7 | -17
COc1cc(/C=C2\SC(=S)N(CCC(=O)Nc3ccccc3O)C2=O)cc(OC)c1OC | 10 | 21 | 3 | -6 | 6 | -11
Cc1ccc2[nH]c3c(NCc4ccco4)ncnc3c2c1 | 11 | 50* | 13 | -6 | 4 | -6
COC(=O)C1C2CCCCC1C(=O)O2 (stereo unspecified) | -3 | . | 0 | . | 4 | .
Cc1ccc(C(=O)NC2CC2)cc1S(=O)(=O)N1CCOCC1 | 0 | 4 | 0 | -2 | -8 | -5
Cc1ccc([C@@H]2CC=C(C(=O)O)[C@H](c3ccc(F)cc3)N2S(=O)(=O)c2ccccc2C)cc1 | -12 | 57* | 0 | -8 | 10 | 0
CC(C)c1ccc(-n2c(-c3ccccc3)c[n+]3c2CCc2ccccc2-3)cc1 | 32* | . | 11 | . | 1 | .
OC(c1ccc(-c2ccccc2)cc1)c1ncc(-c2ccc(C(F)(F)F)cc2)[nH]1 (stereo unspecified) | 6 | . | 0 | . | -7 | .
Cc1ccc(C)n1-c1nccc(-c2cccs2)n1 | -5 | 19 | 0 | -11 | 11 | -8
CC(C)C(=O)Nc1cccc(C(=O)Nc2ccc(S(=O)(=O)Nc3nccs3)cc2)c1 | -12 | 6 | 0 | -14 | -2 | -20
CCCN1C(=O)CC(=O)N=C1SCC(=O)Nc1ccccc1F | -13 | 0 | 18* | -10 | 0 | -12
Cc1cccc(-n2nnc3c(=O)n(Cc4ccccn4)cnc32)c1 | 8 | 23 | 1 | -16 | 13 | -21
C[C@@H]1CN([C@H](C)CO)C(=O)CCCn2nncc2CO[C@@H]1CN(C)S(=O)(=O)c1ccc(Cl)cc1 | -5 | . | 0 | . | 2 | .
CN(CC(=O)Nc1c(Cl)cccc1Cl)C(=O)Cn1[nH]c(=O)c2ccccc2c1=O | -8 | 6 | 0 | -13 | 3 | -1
O=[N+]([O-])c1ccc(-n2nnnc2-c2ccccc2)c([N+](=O)[O-])c1 | -10 | 60 | 1 | -12 | 19 | -15
COc1ccc(NC(=O)n2ncc3c(C)cccc32)cc1OC | -13 | 35* | 1 | -21 | 11 | -29
CCn1c(Cc2cccc3ccccc23)nnc1SCC(=O)Nc1nccs1 | -18 | 71* | 4 | -4 | 22 | 23
CCC(C)/C(C)=N/Nc1ccc(S(N)(=O)=O)cc1[N+](=O)[O-] (stereo unspecified) | 11 | 76* | 6 | 21 | -15 | -19

Screening data as filed in PubChem.
